Experimental findings from ChEMBL document CHEMBL1148039, “New aporphine alkaloids from guatteria foliosa” (1994) are described below.

One assay deals with Trypanosoma cruzi. The assay is described as follows: Antiprotozoal activity against trypomastigotes form of Trypanosoma cruzi Y at 250 ug/ml after 24 hrs. The assay is classed as functional. The gist of the method: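 Bloodstream trypomastigotes taken from blood of T. cruzi-infected mice and incubated with test compound (DMSO solution) for 24 h at 4°. Parasites then counted. Assay done three times.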

The test system of assay [1] is Leishmania amazonensis. The assay is described as follows: Antiprotozoal activity against promastigotes form of Leishmania amazonensis H-142 assessed as less mobile parasites at 100 ug/ml after 24 hrs. The assay is classed as functional, organism-based. The gist of the method:
(§1)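 Promastigotes of each Leishmania strain exposed to test compound at 100 µg/ml, dissolved in DMSO, for 24 h at 28°. Viability judged by direct inverted-microscope observation and scored against controls: 0 no lysis; + less mobile; ++ modified or immobilized; +++ total lysis. Three independent runs.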

The test system of assay [2] is Leishmania donovani. The assay is described as follows: Antiprotozoal activity against promastigotes form of Leishmania donovani pp-75 assessed as less mobile parasites at 100 ug/ml after 24 hrs. It is filed as functional, organism-based. The gist of the method:
as §1

For assay [3], the system named is Leishmania braziliensis. Kind of assay: Antiprotozoal activity against promastigotes form of Leishmania braziliensis 2903 assessed as immobilized parasites at 100 ug/ml after 24 hrs. It is filed as functional, organism-based. The gist of the method:
as §1

In assay [4] the test system is Leishmania amazonensis. Kind of assay: Antiprotozoal activity against promastigotes form of Leishmania amazonensis LV79 assessed as less mobile parasites at 100 ug/ml after 24 hrs. The assay is classed as functional, organism-based. The essentials: as §1
In assay [5] the test system is Leishmania donovani. Kind of assay: Antiprotozoal activity against promastigotes form of Leishmania donovani pp-75 assessed as immobilized parasites at 100 ug/ml after 24 hrs. It is filed as functional, organism-based. The gist of the method:
as §1

The subject of assay [6] is Leishmania braziliensis. The assay is described as follows: Antiprotozoal activity against promastigotes form of Leishmania braziliensis 2903 assessed as total lysis of parasites at 100 ug/ml after 24 hrs. The assay is classed as functional, organism-based. The gist of the method: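 Promastigotes exposed to compound (dissolved in DMSO) at 100 µg/ml for 24 h at 28°. Viability judged by direct observation under an inverted microscope and scored as 0 (no lysis), + (less mobile than controls), ++ (modified or immobilized) or +++ (total lysis). Each assay run three times. Glucantime and pentamidine used as control drugs.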

Assay [7] deals with Leishmania amazonensis. The assay is described as follows: Antiprotozoal activity against promastigotes form of Leishmania amazonensis H-142 assessed as total lysis of parasites at 100 ug/ml after 24 hrs. It is filed as functional, organism-based. The essentials:
as §1

The test system of assay [8] is Leishmania donovani. Kind of assay: Antiprotozoal activity against promastigotes form of Leishmania donovani pp-75 assessed as total lysis of parasites at 100 ug/ml after 24 hrs. It is filed as functional, organism-based. The gist of the method:
as §1

Assay [9] relates to Leishmania amazonensis. The assay is described as follows: Antiprotozoal activity against promastigotes form of Leishmania amazonensis LV79 assessed as total lysis of parasites at 100 ug/ml after 24 hrs. The assay is classed as functional, organism-based. The gist of the method:
as §1

Calls of active or inactive are those of the source. No cut-off for these calls is given here.

`CN(C)c1ccc(C(=C2C=CC(=[N+](C)C)C=C2)c2ccc(N(C)C)cc2)cc1.[Cl-]` [GENTIAN VIOLET] had an Activity in the assay on Trypanosoma cruzi of 100%.
Regarding `COc1c2c3c(c4c1OCO4)-c1ccc(O)cc1C(C)(O)C3=NCC2` (stereo not given), in the assay with Trypanosoma cruzi, the Activity amounted to 0%.
On to `COc1c(O)c2c3c(c1OC)-c1ccccc1C[C@H]3NCC2`, for which, in the assay on Trypanosoma cruzi, the Activity was determined as 68.2%.
For `COc1cccc2c1-c1c3c(c(OC)c4c1[C@@H](C2)NCC4)OCO3`, the Activity in the assay with Trypanosoma cruzi is recorded as 35.7%.
With `COc1c(O)cc(CCN(C)C)c2ccc3ccccc3c12` [ARGENTININE], the result in the assay with Leishmania amazonensis [1], with Leishmania donovani [2], in the assay with Leishmania braziliensis [3] and in the assay with Leishmania amazonensis [4] was Active. The Activity with Trypanosoma cruzi is 81.3%.
`COc1c(O)c2c3c(c1OC)-c1ccc(O)cc1C[C@@H]3NCC2` gave an Activity in the assay with Trypanosoma cruzi of 2.55%.
Turning to `COc1cc2c(cc1O)C[C@H]1c3cc(O)c(OC)cc3CCN1C2` [COREXIMINE], the result with Leishmania amazonensis [1], in the assay on Leishmania donovani [5], in the assay on Leishmania braziliensis [3] and in the assay on Leishmania amazonensis [4] was Active. The Activity in the assay on Trypanosoma cruzi is on record as 0%.
In turn, `COc1cccc2c1-c1c3c(c(OC)c4ccnc(c14)C2=O)OCO3` displayed an Activity with Trypanosoma cruzi of 46.6%.
Consider MEGLUMINE ANTIMONATE, for which the result with Leishmania braziliensis [6], with Leishmania amazonensis [7], in the assay on Leishmania donovani [8] and with Leishmania amazonensis [9] was Active.
As for `COc1c(O)c(OC)c2c3c1CCN=C3C(C)(O)c1cc(O)ccc1-2` (stereo not given) [ISOGUATTOUREGIDINE], the outcome with Leishmania amazonensis [7], in the assay with Leishmania donovani [8], in the assay on Leishmania braziliensis [3] and in the assay on Leishmania amazonensis [9] was Active. The compound also returned an Activity in the assay with Trypanosoma cruzi of 92%.
Compound `COc1c2c3c(c4c1OCO4)-c1c(O)cccc1C[C@H]3NCC2` [ELMERRILLICINE] yielded an Activity with Trypanosoma cruzi of 0%.
Regarding `N=C(N)c1ccc(OCCCCCOc2ccc(C(=N)N)cc2)cc1`, the result in the assay with Leishmania braziliensis [6], with Leishmania amazonensis [7], with Leishmania donovani [8] and in the assay with Leishmania amazonensis [9] was Active.
